# Test results: ChEMBL document CHEMBL3414458, “Discovery of novel 2,5-dioxoimidazolidine-based P2X(7) receptor antagonists as constrained analogues of KN62” (J Med Chem, 2015)
# Active and inactive are the calls of the source. The calls are words filed in the database; no cut-off is given here.
# Columns and labels:
# Mus musculus [1] = experiment: Antiarthritic activity in CII-induced DBA/1J mouse arthritic model assessed as decrease in chronic inflammation at 50 mg/kg, ip measured 10 days post second CII booster by Hematoxylin and eosin staining relative to CII-treated control; assay type: functional, organism-based; design: dose 50 mg/kg
# How it was run: (§1)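 Mouse type II collagen-induced arthritis; 50 mg/kg dosed by injection. Ankle histology was scored as cumulative arthritis injury scores against the vehicle-treated CII group.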
# [2] = target: T1, P2X purinoceptor 7 (Rattus norvegicus) (UniProt Q64663); experiment: Antagonist activity at P2X7 receptor in neuropathic rat dorsal horn assessed as inhibition of long term potentiation-induced neropathic pain at 20 uM relative to control; conditions: Dorsal horn of spinal cord
# T1 sequence (whole entry): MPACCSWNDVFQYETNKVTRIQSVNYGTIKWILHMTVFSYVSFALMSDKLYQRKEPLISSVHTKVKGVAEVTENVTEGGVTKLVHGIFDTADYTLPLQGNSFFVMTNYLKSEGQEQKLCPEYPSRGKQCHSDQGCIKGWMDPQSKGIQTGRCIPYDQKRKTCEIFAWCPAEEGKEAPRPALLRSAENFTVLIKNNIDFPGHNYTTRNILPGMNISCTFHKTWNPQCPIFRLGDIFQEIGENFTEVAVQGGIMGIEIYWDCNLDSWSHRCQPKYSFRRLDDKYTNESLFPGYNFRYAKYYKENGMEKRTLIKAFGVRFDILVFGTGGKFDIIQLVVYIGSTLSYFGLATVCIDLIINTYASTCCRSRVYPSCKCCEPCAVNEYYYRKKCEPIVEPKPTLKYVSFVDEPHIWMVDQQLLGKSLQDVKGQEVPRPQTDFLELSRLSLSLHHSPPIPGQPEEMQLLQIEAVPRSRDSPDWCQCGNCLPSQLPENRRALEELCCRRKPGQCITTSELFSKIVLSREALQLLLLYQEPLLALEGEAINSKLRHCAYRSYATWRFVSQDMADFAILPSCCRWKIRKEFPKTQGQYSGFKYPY
# How it was run: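 Ex vivo spinal cord preparation: LTP-induced pain signalling recorded in the dorsal horn of neuropathic rats. Pregabalin served as the positive control.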
# [3] = target: T2, P2X purinoceptor 7 (Homo sapiens) (UniProt Q99572); experiment: Antagonist activity at P2X7 receptor in LPS/IFN-gamma-differentiated human THP1 cells assessed as inhibition of BzATP-induced IL-1beta release at 1 uM preincubated for 30 mins followed by BzATP induction measured after 30 mins by ELISA relative to control; assay type: cell-based; conditions: THP-1
# T2 sequence (whole entry): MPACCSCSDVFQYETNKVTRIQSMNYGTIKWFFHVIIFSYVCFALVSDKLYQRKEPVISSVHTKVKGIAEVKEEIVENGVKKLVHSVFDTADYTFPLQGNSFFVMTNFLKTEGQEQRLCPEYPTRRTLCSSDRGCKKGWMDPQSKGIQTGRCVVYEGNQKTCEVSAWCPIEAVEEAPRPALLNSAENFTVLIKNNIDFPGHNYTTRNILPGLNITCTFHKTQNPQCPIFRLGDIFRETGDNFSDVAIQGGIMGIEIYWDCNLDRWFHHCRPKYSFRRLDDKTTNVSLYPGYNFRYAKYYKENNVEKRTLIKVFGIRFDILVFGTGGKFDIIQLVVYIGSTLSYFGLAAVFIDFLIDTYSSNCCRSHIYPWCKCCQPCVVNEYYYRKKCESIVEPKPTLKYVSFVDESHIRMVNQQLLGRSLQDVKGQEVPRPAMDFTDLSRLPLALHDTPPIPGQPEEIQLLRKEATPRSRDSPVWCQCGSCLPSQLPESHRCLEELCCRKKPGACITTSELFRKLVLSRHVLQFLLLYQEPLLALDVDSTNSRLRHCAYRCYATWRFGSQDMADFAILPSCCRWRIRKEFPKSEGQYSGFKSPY
# How it was run: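 LPS-primed THP-1 human monocytes were stimulated with BzATP, and IL-1β release was measured by ELISA. Test compound was given at a single concentration of 1 µM, and results are expressed as percent inhibition of BzATP-induced IL-1β release.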
# Mus musculus [4] = experiment: Antiarthritic activity in CII-induced DBA/1J mouse arthritic model assessed as decrease in periarticular erosion at 50 mg/kg, ip measured 10 days post second CII booster by Hematoxylin and eosin staining relative to CII-treated control; assay type: functional, organism-based; design: dose 50 mg/kg; how it was run: as §1
# Rattus norvegicus = experiment: Antiinflammatory activity in Sprague-Dawley rat assessed as decrease in carrageenan-induced paw edema at 10 mg/kg, ip preincubated for 1 hr followed by carrageenan challenge measured after 3 to 6 hrs by plethysmometer relative to control
# Mus musculus [5] = experiment: Downregulation of iNOS expression in ankle tissue of CII-induced DBA/1J mouse arthritic model at 25 to 50 mg/kg, ip measured 10 days post second CII booster by immunoblot analysis; assay type: functional, organism-based
# Mus musculus [6] = experiment: Downregulation of COX-2 expression in ankle tissue of CII-induced DBA/1J mouse arthritic model at 25 to 50 mg/kg, ip measured 10 days post second CII booster by immunoblot analysis; assay type: functional, organism-based
# Mus musculus [7] = experiment: Antiarthritic activity in CII-induced DBA/1J mouse arthritic model assessed as decrease in abcess formation at 50 mg/kg, ip measured 10 days post second CII booster by Hematoxylin and eosin staining relative to CII-treated control; assay type: functional, organism-based; design: dose 50 mg/kg; how it was run: as §1
# [8] = target: T3, P2X purinoceptor 7 (Mus musculus) (UniProt Q9Z1M0); experiment: Antagonist activity at P2X7 receptor in LPS-primed mouse J774.A1 cells assessed as inhibition of ATP-induced IL-1beta release after 30 mins by ELISA; assay type: cell-based
# T3 sequence (whole entry): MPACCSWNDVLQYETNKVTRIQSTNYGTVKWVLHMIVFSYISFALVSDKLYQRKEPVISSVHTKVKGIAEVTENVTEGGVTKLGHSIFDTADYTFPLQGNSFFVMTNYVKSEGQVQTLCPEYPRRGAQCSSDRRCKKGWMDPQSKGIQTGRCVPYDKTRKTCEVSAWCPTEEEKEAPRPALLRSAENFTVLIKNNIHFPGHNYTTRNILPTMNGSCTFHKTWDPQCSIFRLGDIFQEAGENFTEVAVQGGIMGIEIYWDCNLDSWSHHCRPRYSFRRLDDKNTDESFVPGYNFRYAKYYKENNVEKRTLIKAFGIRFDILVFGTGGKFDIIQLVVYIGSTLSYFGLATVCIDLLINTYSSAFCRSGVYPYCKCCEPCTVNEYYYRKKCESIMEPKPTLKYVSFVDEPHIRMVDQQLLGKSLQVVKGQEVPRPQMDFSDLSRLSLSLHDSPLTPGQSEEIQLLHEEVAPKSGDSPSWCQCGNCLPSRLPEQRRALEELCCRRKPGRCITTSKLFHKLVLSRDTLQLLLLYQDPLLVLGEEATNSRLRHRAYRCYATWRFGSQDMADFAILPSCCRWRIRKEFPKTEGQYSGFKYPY
# How it was run: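 J774.A1 mouse cells stimulated with 5 mM ATP; IL-1β release measured, with IC50 taken from concentration-response data.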
smiles,measurement,setting,value
O=C1NC(=O)N(C2CCN(C(=O)c3ccc(Cl)c(C(F)(F)F)c3)CC2)C1Cc1ccc(OS(=O)(=O)c2cccc3cnccc23)cc1 (racemic),Activity,Mus musculus [1],Active
same,inhibition,[2],76%
same,inhibition,[3],> 95%
same,Activity,Mus musculus [4],Active
same,Activity,Rattus norvegicus,Active
same,Activity,Mus musculus [5],Active
same,Activity,Mus musculus [6],Active
same,Activity,Mus musculus [7],Active
same,inhibition,[8],Dose-dependent effect
